Measured values published in ChEMBL document CHEMBL1137886, “Pyridazine derivatives and related compounds. Part 13: Synthesis and antimicrobial activity of some pyridazino[3',4':3,4]pyrazolo[5,1-c]-1,2,4-triazines” (2004).

What was measured:
[1] = system: Escherichia coli; assay: In vitro antimicrobial activity against Escherichia coli was evaluated by measuring the diameter of zone of inhibition; assay type: functional
Procedure, shortened: (§1)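 Disc diffusion on nutrient agar seeded with the bacterium: glass microfiber discs (0.6 cm) saturated with 0.2 mL of aqueous compound solutions at different concentrations; incubation at 37°C for 48 h; diameter of growth-inhibition zone read in millimetres.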

[2] = system: Escherichia coli; assay: In vitro antimicrobial activity against Escherichia coli was evaluated by measuring the diameter of zone of inhibition; NS denotes no significant inhibition; assay type: functional, organism-based; procedure, shortened: as §1
[3] = system: Candida albicans; assay: In vitro antifungal activity against Candida albicans was evaluated by measuring the diameter of zone of inhibition; NS denotes no significant inhibition; assay type: functional, organism-based
Procedure, shortened: (§2)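 Disc diffusion: glass microfiber discs (0.6 cm) saturated with 0.2 mL of aqueous compound solutions at various concentrations, placed on malt extract agar seeded with the yeast; plates incubated at 28°C for 96 h; inhibition zone diameter measured in mm.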

[4] = system: Pseudomonas aeruginosa; assay: In vitro antimicrobial activity against Pseudomonas aeruginosa was evaluated by measuring the diameter of zone of inhibition; NS denotes no significant inhibition; assay type: functional, organism-based; procedure, shortened: as §1
[5] = system: Staphylococcus aureus; assay: In vitro antimicrobial activity against Staphylococcus aureus was evaluated by measuring the diameter of zone of inhibition; NS denotes no significant inhibition; assay type: functional, organism-based; procedure, shortened: as §1
[6] = system: Staphylococcus aureus; assay: In vitro antimicrobial activity against Staphylococcus aureus was evaluated by measuring the diameter of zone of inhibition; assay type: functional; procedure, shortened: as §1
[7] = system: Candida albicans; assay: In vitro antifungal activity against Candida albicans was evaluated by measuring the diameter of zone of inhibition; assay type: functional; procedure, shortened: as §2
[8] = system: Pseudomonas aeruginosa; assay: In vitro antimicrobial activity against Pseudomonas aeruginosa was evaluated by measuring the diameter of zone of inhibition; assay type: functional; procedure, shortened: as §1

| Compound | Inhibition [1] [mm] | Inhibition [2] | Inhibition [3] | Inhibition [4] | Inhibition [5] | Inhibition [6] [mm] | Inhibition [7] [mm] | Inhibition [8] [mm] |
| --- | --- | --- | --- | --- | --- | --- | --- | --- |
| Cc1c(C(=O)N/N=C/c2ccco2)nnc2c3c(-c4ccccc4)c(-c4ccccc4)nnc3nn12 | 2 |  |  |  |  |  |  |  |
| Cc1c(C(=O)N/N=C/c2ccc3ccccc3c2)nnc2c3c(-c4ccccc4)c(-c4ccccc4)nnc3nn12 |  | No inhibition | No inhibition | No inhibition | No inhibition |  |  |  |
| Cc1c(C(=O)O)nnc2c3c(-c4ccccc4)c(-c4ccccc4)nnc3nn12 |  | No inhibition | No inhibition | No inhibition | No inhibition |  |  |  |
| CCOC(=O)c1nnc2c3c(-c4ccccc4)c(-c4ccccc4)nnc3nn2c1-c1ccccc1 |  | No inhibition | No inhibition | No inhibition | No inhibition |  |  |  |
| COc1ccc(/C=N/NC(=O)c2nnc3c4c(-c5ccccc5)c(-c5ccccc5)nnc4nn3c2C)cc1 |  |  |  |  |  | 3 |  |  |
| CC(=O)c1nnc2c3c(-c4ccccc4)c(-c4ccccc4)nnc3nn2c1C |  |  |  |  |  | 4 | 3 |  |
| Cc1c(C(=O)NNc2ccccc2)nnc2c3c(-c4ccccc4)c(-c4ccccc4)nnc3nn12 |  | No inhibition | No inhibition | No inhibition | No inhibition |  |  |  |
| Cc1ccc(/C=N/NC(=O)c2nnc3c4c(-c5ccccc5)c(-c5ccccc5)nnc4nn3c2C)o1 |  | No inhibition | No inhibition | No inhibition | No inhibition |  |  |  |
| NC(=O)NNC(=O)c1nnc2c3c(-c4ccccc4)c(-c4ccccc4)nnc3nn2c1-c1ccccc1 |  | No inhibition | No inhibition | No inhibition | No inhibition |  |  |  |
| Cc1c(C(=O)N/N=C/c2cccs2)nnc2c3c(-c4ccccc4)c(-c4ccccc4)nnc3nn12 | 2 |  |  |  |  | 2 |  |  |
| Cc1c(/C(=N/N)c2ccccc2)nnc2c3c(-c4ccccc4)c(-c4ccccc4)nnc3nn12 |  | No inhibition | No inhibition | No inhibition | No inhibition |  |  |  |
| Cc1c(C(=O)NNC(N)=O)nnc2c3c(-c4ccccc4)c(-c4ccccc4)nnc3nn12 |  | No inhibition | No inhibition | No inhibition | No inhibition |  |  |  |
| Cc1c(C(=O)N/N=C/c2ccc(Cl)cc2)nnc2c3c(-c4ccccc4)c(-c4ccccc4)nnc3nn12 |  | No inhibition | No inhibition | No inhibition | No inhibition |  |  |  |
| c1ccc(-c2nnc3nn4c(-c5ccccc5)cnnc4c3c2-c2ccccc2)cc1 |  | No inhibition | No inhibition | No inhibition | No inhibition |  |  |  |
| Cc1c(C(=O)N/N=C/c2cccn2C)nnc2c3c(-c4ccccc4)c(-c4ccccc4)nnc3nn12 |  | No inhibition | No inhibition | No inhibition | No inhibition |  |  |  |
| Cc1ccc(/C=N/NC(=O)c2nnc3c4c(-c5ccccc5)c(-c5ccccc5)nnc4nn3c2C)s1 |  |  |  |  |  |  | 2 |  |
| Cc1c(/C(=N/NC(N)=O)c2ccccc2)nnc2c3c(-c4ccccc4)c(-c4ccccc4)nnc3nn12 | 3 |  |  |  |  | 4 |  | 2 |
| C/C(=N\NC(N)=O)c1nnc2c3c(-c4ccccc4)c(-c4ccccc4)nnc3nn2c1C |  | No inhibition | No inhibition | No inhibition | No inhibition |  |  |  |
| Cc1c(C(=O)N/N=C/c2ccc([N+](=O)[O-])cc2)nnc2c3c(-c4ccccc4)c(-c4ccccc4)nnc3nn12 | 5 |  |  |  |  |  |  |  |
| Cc1c(C(=O)N/N=C/c2ccccc2)nnc2c3c(-c4ccccc4)c(-c4ccccc4)nnc3nn12 |  | No inhibition | No inhibition | No inhibition | No inhibition |  |  |  |
| Cc1c(C(=O)N/N=C/c2ccc[nH]2)nnc2c3c(-c4ccccc4)c(-c4ccccc4)nnc3nn12 | 2 |  |  |  |  |  |  |  |
| O=C(NNc1ccccc1)c1nnc2c3c(-c4ccccc4)c(-c4ccccc4)nnc3nn2c1-c1ccccc1 |  | No inhibition | No inhibition | No inhibition | No inhibition |  |  |  |
| Cc1cnnc2c3c(-c4ccccc4)c(-c4ccccc4)nnc3nn12 |  | No inhibition | No inhibition | No inhibition | No inhibition |  |  |  |
| Cc1c(/C(=N/Nc2ccccc2)c2ccccc2)nnc2c3c(-c4ccccc4)c(-c4ccccc4)nnc3nn12 |  | No inhibition | No inhibition | No inhibition | No inhibition |  |  |  |
| CCOC(=O)c1nnc2c3c(-c4ccccc4)c(-c4ccccc4)nnc3nn2c1C |  | No inhibition | No inhibition | No inhibition | No inhibition |  |  |  |
| O=C(O)c1nnc2c3c(-c4ccccc4)c(-c4ccccc4)nnc3nn2c1-c1ccccc1 |  | No inhibition | No inhibition | No inhibition | No inhibition |  |  |  |
| NNC(=O)c1nnc2c3c(-c4ccccc4)c(-c4ccccc4)nnc3nn2c1-c1ccccc1 |  | No inhibition | No inhibition | No inhibition | No inhibition |  |  |  |
